Bioassay records (PubChem)
MC4R ag barr – agonists of human melanocortin 4 receptor (MC4R) beta-arrestin. P32245. U2OS MC4R beta-arrestin complementation, luminescence; percent of melanotan II response, DMSO zero. activation, % at 8.9 µM. hit rate 0.98% among 360,000. AID 540308;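 active = activation above a per-plate cutoff, the mean activation of sample wells on that plate plus 3 SD, cut at about 8% in these data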
PREPL inh – inhibits the human prolyl oligopeptidase-like enzyme; recombinant PREPL, fluorescence polarization activity-based probe; inhibition, % at 5.96 µM; hit rate 0.68% among 320,000; AID 2751
Target sequence (Q4J6C6 whole entry, looked up): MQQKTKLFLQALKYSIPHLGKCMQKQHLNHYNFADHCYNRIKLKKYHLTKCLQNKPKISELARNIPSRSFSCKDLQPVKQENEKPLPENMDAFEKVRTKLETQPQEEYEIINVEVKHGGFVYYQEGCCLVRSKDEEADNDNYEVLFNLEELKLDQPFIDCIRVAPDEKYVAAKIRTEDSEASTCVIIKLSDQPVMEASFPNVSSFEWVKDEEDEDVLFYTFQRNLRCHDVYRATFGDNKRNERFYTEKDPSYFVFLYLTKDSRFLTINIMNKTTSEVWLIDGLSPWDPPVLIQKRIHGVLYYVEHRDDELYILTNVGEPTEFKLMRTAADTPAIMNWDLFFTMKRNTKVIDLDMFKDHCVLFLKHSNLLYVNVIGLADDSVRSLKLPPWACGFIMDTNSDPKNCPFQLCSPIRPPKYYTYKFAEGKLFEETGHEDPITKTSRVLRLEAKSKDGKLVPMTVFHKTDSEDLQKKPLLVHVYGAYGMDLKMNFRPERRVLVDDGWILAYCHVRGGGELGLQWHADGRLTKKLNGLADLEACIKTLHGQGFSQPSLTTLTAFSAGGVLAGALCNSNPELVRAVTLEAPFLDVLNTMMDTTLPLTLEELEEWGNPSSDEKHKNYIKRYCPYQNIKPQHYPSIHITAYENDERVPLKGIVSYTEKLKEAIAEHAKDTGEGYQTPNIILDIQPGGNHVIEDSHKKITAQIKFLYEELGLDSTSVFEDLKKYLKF
NTR1 agonist – agonists of human neurotensin receptor NTR1 | P30989 | NTR1-U2OS beta-arrestin-GFP spot imaging, agonist mode | activation, % at 20 µM | hit rate 0.17% among 330,000 | AID 493036;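 active = activation at or above 40% of the spot to cytoplasm intensity ratio, with at least 20 cells analyzed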
m5-HT2A agonist – mouse HTR2A agonism via beta-arrestin recruitment; CHO-K1 mHTR2A beta-arrestin complementation, luminescence; percent of 30 µM serotonin response; activation, % at 7.6 µM; hit rate 0.66% among 360,000; AID 624169;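 active = activation above a run cutoff, the mean activation of all tested compounds plus 3 SD, cut at about 14% in these data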
MC4R antagonist – antagonists of human melanocortin 4 receptor (MC4R); P32245; MC4R-expressing cells, MTII-stimulated cAMP, LANCE TR-FRET; inhibition, % at 6.5 µM; hit rate 0.48% among 360,000; AID 540295;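 active = inhibition above its plate's cutoff, the mean of tested wells on that plate plus 3 SD, cut at about 29% in these data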
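material = U2OS cells stably expressing human melanocortin 4 receptor (MC4R) | also added = Melanotan II challenge | dosing = single nominal compound dose of 6.5 µM | detection = TR-FRET with Eu-cAMP and labeled anti-cAMP, 671 nm | replication = singlicate | timing = compound 30 min, challenge 1 h, detection 1 h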
Lipid droplet – hepatic lipid droplet formation modulation. AML12 mouse hepatocytes, oleate lipid droplets, BODIPY imaging. inhibition, % at 6.5 µM. hit rate 0.4% among 240,000;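 active = lipid droplet intensity inhibited by at least 50%, with more than 500 cells counted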
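Material: mouse AML12 hepatocyte cell line, fixed after treatment; Timing: compound with oleate, overnight; Technique: high-content imaging of BODIPY-stained droplets and DAPI nuclei; Probe or stimulus: oleate, 100 µM final; Dosing: compound at 6.5 µM only.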
Lipid drop inh – confirmation of inhibitors of hepatic lipid droplet formation; shares compounds with Lipid droplet; AML12 mouse hepatocytes, BODIPY lipid droplet imaging; droplets induced with 100 µM oleic acid; AID 463183; hit rate 65% among 870; inhibition, % at 5.2 µM;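 active = inhibition of lipid droplet metric at least 50%, with more than 300 cells in each of four replicates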
AML12 tox img – counter-screen for cytotoxicity in AML12 mouse hepatocytes; hit rate 3% among 870; z-score at 5 µM; AID 463200; DAPI nuclear morphology cytotoxicity imaging; hits give high values; cells fed 100 µM oleate overnight; shares compounds with Lipid droplet; in the data active = z-score above about 6.3;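 note: compound exposure lasted overnight at 37 °C before fixation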
AML12 tox ATP – confirmation of cytotoxicity in AML12 mouse hepatocytes | shares compounds with Lipid droplet | AML12 mouse hepatocyte viability, ATP luminescence; cells loaded with 100 µM oleic acid | cytotoxicity, % at 50 µM | 530 tested, under 10 active;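 active = cytotoxicity above 50% in each of four replicates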;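 note: compound exposure lasted overnight at 37 °C before the ATP read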
PREPL inh cf – human PREPL inhibition, confirmation; shares compounds with PREPL inh; inhibition, % at 5.96 µM; hit rate 67% among 2,000; recombinant PREPL, fluorescence polarization activity probe
Numbers stand for hits. Rows were chosen to be rich in hits. Some 2.7% of all compounds tested hit in one or more screens of this group. Cut-off read from the data, not from the text of the source, unless noted: active = inhibition above about 43%; inactive = the rest.

Results for O=C1C2CC(CN3CCCCC23)C2CCCCN12 (stereo not drawn) ?
MC4R ag barr: inactive; m5-HT2A agonist: inactive; MC4R antagonist: inactive

How did O=C1NCN(c2ccccc2)C12CCN(C(CCc1ccccc1)c1nnnn1C1CCCC1)CC2 (stereo not drawn) do in these assays?
m5-HT2A agonist: inactive

How did COc1ccc(C(=O)OCC2CN2c2cccc([N+](=O)[O-])c2)cc1 (stereo not drawn) do in these assays?
m5-HT2A agonist: inactive

How did CCCc1nc2ccccc2c(=O)n1-c1ccccc1OC do in these assays?
MC4R ag barr: inactive; PREPL inh: inactive; NTR1 agonist: inactive; m5-HT2A agonist: inactive; MC4R antagonist: inactive

What do the screens show for `C1=NCCc2c1[nH]c1ccccc21`?
MC4R ag barr: inactive; PREPL inh: inactive; NTR1 agonist: inactive; m5-HT2A agonist: inactive; MC4R antagonist: inactive

What do the screens show for `CC(=NCCc1c[nH]c2ccccc12)c1c(O)n(Cc2ccccc2)c(=O)[nH]c1=O`?
MC4R ag barr: inactive; PREPL inh: 43.3; NTR1 agonist: inactive; m5-HT2A agonist: inactive; MC4R antagonist: inactive; Lipid droplet: inactive; PREPL inh cf: inactive

Results for CC1=NCCc2c1[nH]c1cc(O)ccc21 ?
MC4R ag barr: inactive; PREPL inh: 51.0; NTR1 agonist: inactive; m5-HT2A agonist: inactive; MC4R antagonist: inactive; PREPL inh cf: inactive

Results for Nc1cc(Cl)c2nonc2c1[N+](=O)[O-] ?
MC4R ag barr: inactive; PREPL inh: inactive; m5-HT2A agonist: inactive; MC4R antagonist: inactive; Lipid droplet: 112.8; Lipid drop inh: inactive; AML12 tox img: inactive

What do the screens show for `O=[N+]([O-])c1c(Cl)c(Cl)c(Cl)c(Cl)c1Cl`?
MC4R ag barr: inactive; m5-HT2A agonist: inactive; MC4R antagonist: inactive

What do the screens show for `O=C([O-])c1ccc(-[n+]2c(-c3ccccc3)cc(-c3ccccc3)cc2-c2ccccc2)cc1`?
MC4R ag barr: inactive; PREPL inh: inactive; NTR1 agonist: inactive; m5-HT2A agonist: inactive; MC4R antagonist: inactive

What do the screens show for `CCC(=NCCc1c[nH]c2ccccc12)c1c(O)n(-c2ccc(C)cc2)c(=O)[nH]c1=O`?
MC4R ag barr: inactive; PREPL inh: 44.4; NTR1 agonist: inactive; m5-HT2A agonist: inactive; MC4R antagonist: inactive; Lipid droplet: inactive; PREPL inh cf: 46.1

Results for COC(=O)C1=C(c2ccc(F)cc2OCc2ccccc2)C[C@@H]2CC[C@H]1N2C(=O)NCc1cccc(C(F)(F)F)c1 ?
MC4R ag barr: inactive; PREPL inh: inactive; NTR1 agonist: inactive; m5-HT2A agonist: inactive; MC4R antagonist: inactive

What do the screens show for `COC(=O)C1=C(c2ccc(OCc3ccccc3)cc2)C[C@@H]2CC[C@H]1N2C(=O)NCCc1ccc(F)cc1`?
MC4R ag barr: inactive; m5-HT2A agonist: inactive; MC4R antagonist: inactive

How did CC(C)Cc1[nH]c(=O)c(C#N)c2c1CCC2 do in these assays?
MC4R ag barr: inactive; PREPL inh: 75.0; NTR1 agonist: inactive; m5-HT2A agonist: inactive; MC4R antagonist: inactive; PREPL inh cf: 66.4

What do the screens show for `O=[N+]([O-])c1ccc(-[n+]2c(-c3ccccc3)cc(-c3ccccc3)cc2-c2ccccc2)cc1`?
MC4R ag barr: inactive; PREPL inh: 43.4; NTR1 agonist: inactive; m5-HT2A agonist: inactive; MC4R antagonist: inactive; Lipid droplet: inactive; PREPL inh cf: inactive

How did CC(C)OCCCNC(=O)c1c(N)n(CC2CCCO2)c2nc3ccccc3nc12 (stereo not drawn) do in these assays?
MC4R ag barr: inactive; PREPL inh: inactive; NTR1 agonist: inactive; m5-HT2A agonist: inactive; MC4R antagonist: inactive; Lipid droplet: 51.0; Lipid drop inh: inactive; AML12 tox img: inactive; AML12 tox ATP: inactive

What do the screens show for `CCOc1cc(/C=C2/C(=O)NC(=O)N(c3ccc(CC)cc3)C2=O)ccc1OC(=O)c1cccs1`?
MC4R ag barr: inactive; PREPL inh: 48.1; NTR1 agonist: inactive; m5-HT2A agonist: inactive; MC4R antagonist: inactive; PREPL inh cf: 51.6

How did COc1ccc2c(c1)c(C(=O)CN1CCC3(CC1)OCCO3)c(C)n2Cc1ccccc1 do in these assays?
MC4R ag barr: inactive; PREPL inh: 58.0; NTR1 agonist: inactive; m5-HT2A agonist: inactive; MC4R antagonist: inactive; PREPL inh cf: 49.3

How did CCOC(=O)[C@]12Cc3cc(C)ccc3[C@H]1N(C1CCCCC1)C(=O)c1cc(OC)ccc12 do in these assays?
m5-HT2A agonist: inactive

What do the screens show for `COC(=O)C1=C(c2cccc(C#N)c2)C[C@@H]2CC[C@H]1N2C(=O)N1CCCCC1`?
MC4R ag barr: inactive; PREPL inh: inactive; NTR1 agonist: inactive; m5-HT2A agonist: inactive; MC4R antagonist: inactive

How did COC(=O)C1=C(c2cccc(OCc3ccccc3)c2)C[C@@H]2CC[C@H]1N2C(=O)NCCCOC(C)C do in these assays?
MC4R ag barr: inactive; PREPL inh: 45.9; NTR1 agonist: inactive; m5-HT2A agonist: inactive; MC4R antagonist: inactive; PREPL inh cf: inactive

What do the screens show for `COc1ccc2c3c([nH]c2c1)C(C)=NCC3`?
MC4R ag barr: inactive; PREPL inh: 71.3; NTR1 agonist: inactive; m5-HT2A agonist: inactive; MC4R antagonist: inactive; Lipid droplet: inactive; PREPL inh cf: inactive

What do the screens show for `CCCCc1nc2ccccc2c(=O)n1-c1ccccc1O`?
MC4R ag barr: inactive; PREPL inh: 110.8; NTR1 agonist: inactive; m5-HT2A agonist: inactive; MC4R antagonist: inactive; PREPL inh cf: inactive

What do the screens show for `CCc1c(-c2ccccc2)nc2ccccc2c1C(=O)N1CCC2(CC1)OCCO2`?
MC4R ag barr: inactive; PREPL inh: inactive; NTR1 agonist: inactive; m5-HT2A agonist: inactive; MC4R antagonist: inactive; Lipid droplet: inactive

What do the screens show for `CC(O)(CS(=O)(=O)c1cccc(C(F)(F)F)c1)C(=O)Nc1cccc(C(F)(F)F)c1` (stereo not drawn)?
MC4R ag barr: 10.0; PREPL inh: inactive; NTR1 agonist: inactive; m5-HT2A agonist: inactive; MC4R antagonist: inactive

Results for CCN1CCN(CC(=O)c2c(C)n(Cc3ccccc3)c3ccc(OC)cc23)CC1 ?
MC4R ag barr: inactive; PREPL inh: inactive; NTR1 agonist: inactive; m5-HT2A agonist: inactive; MC4R antagonist: inactive; Lipid droplet: inactive

How did Fc1cccc(-c2ccc3c(c2)CNCc2cnnn2-3)c1 do in these assays?
m5-HT2A agonist: inactive
